Results of several laboratories.
Each line is one published result; the experiments were not run side by side.
Organism: Staphylococcus aureus
Read-out: microbial killing

| SMILES | test | test system | conditions | MBC |
| --- | --- | --- | --- | --- |
| O=C1NC(=S)N/C1=C\c1ccc(-c2ccc(N(c3ccccc3)c3ccccc3)cc2)c2ccccc12 | broth dilution | ATCC25923 |  | > 1000 µg/mL |
| CCCCCC(=O)Oc1c(C)c(O)c(C(=O)/C=C/c2ccccc2)c(OC)c1C | broth dilution | ATCC25923 |  | > 5000 µg/mL |
| CCCCCCCCCCCCCC#CC(=O)O |  |  |  | 7.8 µg/mL |
| CCCCCOc1c(OC)cc(NC(C)CCCNC(=S)NCCCC(C)Nc2cc(OC)c(OCCCCC)c3c(CC)ccnc23)c2nccc(CC)c12.Cl.Cl (stereo not shown) |  | ATCC43300 MRSA | drug-resistant strain | 10 to 20 µg/mL |
| N#CC(=Cc1cn(-c2ccccc2)nc1-c1ccccc1)C1=NC(=O)CS1 | broth dilution |  |  | 0.25 µg/mL |
| Cc1cc(/C=C2\Sc3ccccc3N2CCCN2CCC(C)CC2)c2ccccc2[n+]1C.[I-] |  | ATCC29213 |  | 8 µg/mL |
| COc1c(C)c(OC)c(C(=O)/C=C/c2ccccc2)c(OC)c1C | broth dilution | ATCC25923 |  | > 5000 µg/mL |
| CC(=O)NC[C@H]1CN(c2ccc(N3CCOCC3)c(F)c2)C(=O)O1 | broth dilution | ATCC6538 |  | > 64 µM |
| COc1c(C)c(OC(C)=O)c(C)c(OC(C)=O)c1C(=O)/C=C/c1ccccc1 | broth dilution | ATCC25923 |  | > 5000 µg/mL |
| O=C1NC(=S)N/C1=C\c1c2ccccc2c(-c2ccc(N(c3ccccc3)c3ccccc3)cc2)c2ccccc12 | broth dilution | ATCC43300 |  | > 1000 µg/mL |
| CCCCCCCCCC(=O)Oc1c(C)c(O)c(C(=O)/C=C/c2ccccc2)c(OC)c1C | broth dilution | ATCC25923 |  | > 5000 µg/mL |
| O=C(O)CN1C(=O)/C(=C/c2c3ccccc3c(-c3ccc(N(c4ccccc4)c4ccccc4)cc3)c3ccccc23)SC1=S | broth dilution | ATCC6538 |  | > 1000 µg/mL |
| CN[C@H](CC(C)C)C(=O)N[C@H]1C(=O)N[C@@H](CC(N)=O)C(=O)N[C@H]2C(=O)N[C@H]3C(=O)N[C@H](C(=O)N[C@H](C(=O)O)c4cc(O)cc(O)c4-c4cc3ccc4O)[C@H](O)c3ccc(c(Cl)c3)Oc3cc2cc(c3O[C@@H]2O[C@H](CO)[C@@H](O)[C@H](O)[C@H]2O[C@H]2C[C@](C)(N)[C@H](O)[C@H](C)O2)Oc2ccc(cc2Cl)[C@H]1O | broth dilution | ATCC6538 |  | 1 µM |
| O=C(O)CN1C(=O)/C(=C/c2ccc(-c3ccc(N(c4ccccc4)c4ccccc4)cc3)cc2)NC1=S | broth dilution | ATCC6538 |  | 3.9 µg/mL |
| COc1cc(Cc2cnc(N)nc2N)cc(OC)c1OC | broth dilution |  | 48 h | 2 µg/mL |
| COc1c(C)c(OCc2ccccc2)c(C)c(O)c1C(=O)/C=C/c1ccccc1 | broth dilution | ATCC25923 |  | > 5000 µg/mL |
| O=C(O)CN1C(=O)/C(=C/c2ccc(-c3ccc(N(c4ccccc4)c4ccccc4)cc3)c3ccccc23)SC1=S | broth dilution | ATCC43300 |  | > 1000 µg/mL |
| Cc1c(NC(=O)CC2=NC(=O)CS2)c(=O)n(-c2ccccc2)n1C | broth dilution |  |  | 1 µg/mL |
| COc1c(C)c(OC(C)=O)c(C)c(O)c1C(=O)/C=C/c1ccccc1 | broth dilution | ATCC25923 |  | > 5000 µg/mL |
| O=[N+]([O-])c1ccc(-c2nc3cccc(O)c3[nH]2)o1 |  | ATCC33591 |  | 2 µg/mL |
| CCCC(=O)Oc1c(C)c(O)c(C(=O)/C=C/c2ccccc2)c(OC)c1C | broth dilution | ATCC25923 |  | > 5000 µg/mL |
| O=C(O)CN1C(=O)/C(=C/c2c3ccccc3c(-c3ccc(N(c4ccccc4)c4ccccc4)cc3)c3ccccc23)NC1=S | broth dilution | ATCC6538 |  | > 1000 µg/mL |
